From PubChem
Only some compounds are listed: those with a hit (about 2.9% of all), similar ones and a draw of the others.
T cruzi inh: T. cruzi replication inhibition; T. cruzi beta-gal in NIH3T3, luminescence, 90 h; inhibition, % (test concentration not listed); 300,000 compounds, 1.4% hits;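 active = mean inhibition across valid replicates above about 55%, limit read from the data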;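 note: signal also drops with host cell toxicity which is not excluded here; 0% = plate median of DMSO wells and 100% = zero luminescence signal; higher percent means less beta-gal luminescence so fewer parasites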
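System – NIH/3T3 host cells with β-galactosidase reporter T. cruzi · Doses – single 50 nL compound addition per well in DMSO · Reagent – 5000 T. cruzi trypomastigotes/well · Medium – Low-serum DMEM with 2% FBS · Timing – ≥90 h infection period, 3 h prior cell attachment · Evaluation – parasite load inhibition, % · Technique – GalScreen luminescence, 60 min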
beta cell repl: induces beta-cell replication in MIN6 cells; MIN6 cells proliferation, ATPlite luminescence, 48 h; cells starved in 0.2% serum; 100% = growth in 10% serum; proliferation, % at 10 µM; 330,000 compounds, 0.29% hits;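 active = compounds whose signal lies at least 3.5 SD above the mean of all wells on their plate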;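 note: 0% = DMSO-treated cells in low-serum medium and 100% = 10% serum control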
Rev-erbA mod: modulators of human Rev-erb alpha DNA binding. P20393. activity, % at 10 µM. 370,000 compounds, 0.79% hits. Rev-erbα–FITC-DNA binding, fluorescence polarization, 90 min;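 active = activity above about 14%, limit read from the data; passing the limit was not always enough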;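 note: 0% = DMSO wells with 35 nM protein and 100% = DMSO wells with 750 nM protein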
Target sequence (P20393 whole entry, looked up): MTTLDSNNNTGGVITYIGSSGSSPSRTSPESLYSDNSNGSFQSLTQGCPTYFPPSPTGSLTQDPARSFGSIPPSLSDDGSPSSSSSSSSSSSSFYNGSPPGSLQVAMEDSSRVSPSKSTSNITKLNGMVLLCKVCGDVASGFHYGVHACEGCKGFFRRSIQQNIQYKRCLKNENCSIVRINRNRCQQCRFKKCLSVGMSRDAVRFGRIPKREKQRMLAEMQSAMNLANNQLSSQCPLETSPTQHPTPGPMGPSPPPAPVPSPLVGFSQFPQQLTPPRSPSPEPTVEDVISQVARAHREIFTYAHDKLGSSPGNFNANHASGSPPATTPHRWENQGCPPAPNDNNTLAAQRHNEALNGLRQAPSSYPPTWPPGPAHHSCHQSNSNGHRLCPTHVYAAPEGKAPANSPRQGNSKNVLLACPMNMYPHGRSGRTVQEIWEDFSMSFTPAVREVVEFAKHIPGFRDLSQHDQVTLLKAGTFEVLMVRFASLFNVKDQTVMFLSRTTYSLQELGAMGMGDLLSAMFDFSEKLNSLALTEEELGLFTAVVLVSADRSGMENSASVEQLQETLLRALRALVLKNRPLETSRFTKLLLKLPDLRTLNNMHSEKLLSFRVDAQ
PG9 Ab binder: PG9 antibody binding by small molecule; TR-FRET gp120-PG9 antibody binding; inhibition, % at 6.7 µM; 360,000 compounds, 0.43% hits; in the data active = inhibition above about 8.5%
iPSC survival up: increases survival of single human iPS cells. survival enhancement, % at 20 µM. AID 602274. hiPSC single-cell survival, ATPlite luminescence; 100% = ROCK inhibitor wells, 0% = DMSO. 360,000 compounds, 0.044% hits; in the data active = survival enhancement above about 18%;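 note: cells exposed to compounds for 16 hours before the ATP read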
TAG inh: inhibitors of triacylglycerol accumulation | H9c2 cells, Nile Red lipid (TAG) fluorescence; cells loaded with 200 µM oleic acid | AID 651582 | inhibition, % at 12.5 µM | 230,000 compounds, 0.66% hits;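 active = pattern-corrected inhibition of lipid staining of at least 50% with the nuclear-stain viability signal not falling by more than 50%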;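 note: 0% = DMSO wells and 100% = triacsin C control wells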
* = called active by the depositor; nt = no result given.

SMILES | T cruzi inh | beta cell repl | Rev-erbA mod | PG9 Ab binder | iPSC survival up | TAG inh
c1cncc(-c2nn3c(Cn4nnc5ccccc54)nnc3s2)c1 | -9 | 0 | 0 | -1 | 1 | nt
COc1ccccc1CNc1ccc2c(c1)CCC2 | 55* | -3 | -3 | -2 | -1 | nt
CCC(C)N(CCNC(=O)c1ccc2c(c1)NC(=O)c1ccccc1S2)C1CCCCC1 (centres undefined) | 27 | -7 | -8 | -1 | 0 | nt
Oc1[nH]c2ccc(Br)cc2c1N=Nc1ccc(C(F)(F)F)cn1 | 75* | -6 | 2 | 0 | 0 | nt
CC(=O)Nc1ccc(Sc2ccc([N+](=O)[O-])o2)cc1 | nt | nt | -2 | 1 | -4 | 63*
O=C(CC1CC2CCC1C2)Nc1nc(-c2ccccn2)cs1 (centres undefined) | 62* | -7 | -6 | 0 | 9 | -4
Cc1ccc2nc(-c3ccncc3)c(NC3CCCC3)n2c1 | 77* | 1 | 1 | -1 | -3 | 1
O=C(c1cnn2c(C(F)(F)F)cc(-c3ccccc3)nc12)N1CCCCC1c1cccnc1 (centres undefined) | 59* | 3 | -7 | -1 | -1 | 7
COc1ccc(-c2cc(C3CCN(c4ccc(C(C)=O)cc4[N+](=O)[O-])CC3)[nH]n2)cc1 | 63* | -6 | 3 | -2 | -3 | 19
O=C(CSc1nnnn1-c1cccc2ccccc12)Nc1ccc(N2CCOCC2)c(Cl)c1 | 73* | 1 | -2 | 0 | 3 | nt
CN(CC1CCCN(CCc2cccc(C(F)(F)F)c2)C1)C(=O)c1cc2ccccc2o1 (centres undefined) | 65* | -7 | 2 | 0 | 0 | nt
COc1ccccc1CN1CCN(Cc2nc(Cc3ccccc3)no2)CC1 | 63* | 5 | 0 | -3 | 2 | -3
COc1ccc(CNc2nc3nc(C)cc(C)n3n2)cc1OC | -23 | -2 | -5 | -1 | 1 | nt
O=C1C=CC(=O)N1CCCCCCN1C(=O)C=CC1=O | nt | nt | -2 | 0 | nt | nt
Cc1ccc(C)c2c1cc(C)c1nnc(SCC(=O)N3CCCc4ccccc43)n12 | 8 | 3 | -2 | 0 | 1 | nt
Cc1ccccc1NC(=S)N1CCCC(c2nc3ccccc3[nH]2)C1 (centres undefined) | 72* | -3 | -3 | 0 | 0 | 1
Cc1cc(C)c(C#N)c(SCc2ccc(F)cc2)n1 | -9 | 1 | 3 | 0 | 2 | -3
CCN(CC)CCCNC(=O)c1cc2c(Cl)nc3ccccc3c2s1 | 50 | -6 | -1 | -1 | -2 | 31
CN1CCN(Cc2c(O)ccc3occ(C(=O)c4ccccc4)c23)CC1 | -15 | -4 | 1 | 2 | 0 | 13
Cc1cc2ncn(C(=O)N3CCC(C)CC3)c2cc1C | -16 | 2 | 4 | 1 | -2 | 5
CC[n+]1c(C)sc2c3ccsc3ccc21 | 33 | -6 | -5 | -1 | -3 | nt
O=C(NCc1ccccc1)NC12CC3CC(CC(C3)C1)C2 | 0 | -2 | -1 | -1 | 0 | -10
C=CC[n+]1c(-c2ccc(C)cc2)csc1Nc1c(C)n(C)n(-c2ccccc2)c1=O | 65* | 0 | -5 | -2 | -1 | 7
Cn1ncc2c(O/N=C(\N)c3ccc(C(F)(F)F)cc3)ncnc21 | 50 | -4 | 4 | -3 | -1 | 86*
CCCCCCCC[n+]1cccc2c3ccccc3ccc21 | 68* | -7 | -2 | 3 | -5 | 9
SMILES | T cruzi inh | beta cell repl | Rev-erbA mod | PG9 Ab binder | iPSC survival up | TAG inh
Cc1ccc2nc(SCC(=O)NCc3ccco3)c(C)cc2c1 | 15 | 3 | -3 | 0 | 4 | nt
CCOc1cnn(-c2ccccc2)c(=O)c1Cl | -55 | -7 | 7 | 1 | 58* | nt
O=C(CCl)Nc1cccc(S(=O)(=O)NC2=NCCCCC2)c1 | nt | -6 | -2 | 0 | 0 | 57*
Cc1c(Nc2nc(-c3ccccc3)cs2)c(=O)n(-c2ccccc2)n1C | 4 | 0 | -5 | -3 | -2 | nt
CN(C(=O)COc1cc(=O)n(C)c2ccccc12)c1ccc(Cl)cc1 | 9 | 6 | 2 | 1 | 1 | nt
Oc1cc(NCCN2CCOCC2)cc2cccnc12 | nt | -3 | -5 | -4 | -1 | 74*
Cc1ccc(-c2nc(CN3CCCCC3c3cccc(F)c3)c(C)o2)o1 (centres undefined) | 9 | -2 | 5 | 0 | -1 | -15
CN1CCN(C(=O)c2ccccc2Nc2ccc(SC(F)F)cc2)CC1 | -6 | 0 | -1 | -2 | -1 | nt
Cc1cc(C)c(S(=O)(=O)c2cc(F)ccc2C)c(Cl)n1 | 65* | -2 | 0 | 0 | 0 | nt
O=Cc1s/c(=N\S(=O)(=O)c2ccccc2)n(CCCCl)c1Cl | 81* | nt | 2 | 2 | 8 | 102
Cc1sc(NC(=O)c2ccco2)c(C(c2cccnc2)N2CCN(c3ccc(F)cc3)CC2)c1C (centres undefined) | 57* | -7 | 0 | -3 | 0 | -4
Oc1ccc(Nc2nc3ccccc3nc2Nc2ccc(O)cc2)cc1 | 71* | -5 | nt | nt | -4 | 109
CCCN(C(=O)CSc1cc(-c2ccccc2)c2ccc(OC)cc2n1)C1CCS(=O)(=O)C1 (centres undefined) | 13 | -6 | -2 | 0 | 2 | 3
COc1ccc2nc(NC(=S)N(C)C)sc2c1 | 60* | -5 | -4 | -3 | 0 | nt
O=C(O)c1ccc(Nc2ccc([N+](=O)[O-])c3nonc23)cc1 | 9 | -4 | 6 | -7 | 0 | -1
CC(C)n1c(C(F)(F)F)nc2cc(C(=O)N3CCC(O)CC3)ccc21 | 4 | 0 | 2 | -1 | 0 | 2
Cc1cc(Br)cn2c(Cc3ccsc3)c(-c3cccc(Cl)c3)nc12 | nt | nt | 10 | 0 | 2 | nt
Cc1cc(C)c(NC(=O)COC(=O)C2CCC(=O)N2)c(C)c1 (centres undefined) | -2 | 0 | -5 | -1 | 2 | -14
COc1ccc(CNCCC(c2ccc(OC(C)C)cc2)C(C)C)cc1OC (centres undefined) | 73* | -4 | -2 | 0 | -4 | nt
FC(F)(F)c1cccc(NC(=S)NC(c2ccccc2)c2ccccc2)c1 | 60* | nt | 1 | 0 | 0 | nt
N#Cc1c(N)[nH]c2ccc(Sc3ccccc3)cc12 | nt | nt | 2 | -3 | 0 | 54*
O=C(Cc1c(F)cccc1Cl)NC1=NCCS1 | -12 | -3 | 0 | -3 | -1 | -3
CC(=O)Nc1sc(C)c(C)c1C(=O)OCC(=O)NCc1ccccc1 | nt | 7 | 3 | 2 | 0 | -18
